High-throughput results deposited in PubChem BioAssay by several laboratories.
UBC13 polyUb = human UBC13 polyubiquitination inhibition | inhibition, % at 20 µM | AID 485273 | UBC13 polyubiquitin chain formation, TR-FRET | 330,000 compounds, 0.47% hits | P61088; in the data active = inhibition above about 45%, passing the limit was not always enough
Target sequence (P61088 whole entry, looked up): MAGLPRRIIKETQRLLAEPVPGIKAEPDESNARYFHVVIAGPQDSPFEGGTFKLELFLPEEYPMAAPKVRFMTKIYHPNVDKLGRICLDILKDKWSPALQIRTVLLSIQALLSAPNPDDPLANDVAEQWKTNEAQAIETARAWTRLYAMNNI
MEKK2mut PB1 HTS = signal of MEK5 binding to mutant human MEKK2 PB1 domain; percent response, % at 10 µM; bead flow cytometry, Alexa488-MEK5 binding to MEKK2 mutant; 290,000 compounds, 0.35% hits; in the data active = percent response above about 24%, passing the limit was not always enough
MEKK3 PB1 HTS = modulators (inhibitors or enhancers) of MEK5 binding to human MEKK3 PB1 domain; binding response (% of control), % at 10 µM; 290,000 compounds, 1.4% hits; bead-based flow cytometry, Alexa488-MEK5 binding to MEKK3; actives lie on both sides; 0 = blocked by unlabeled MEK5, 100 = vehicle; Q99759;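 active = binding response more than 3 SD above or below the average of its plate-row segment, actives on both sides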;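 note: Alexa488 bead fluorescence after subtracting the streptavidin-only scavenger bead signal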
MEKK2 WT-MEK5 = raises or lowers MEK5 binding to wildtype human MEKK2 PB1 domain | Q9Y2U5 | bead flow cytometry, Alexa488-MEK5 binding to MEKK2 WT; actives lie on both sides | binding response (% of control), % at 10 µM | 290,000 compounds, 1.1% hits | AID 1531; in the data active = binding response below about 67% or above about 130%
Apaf1 inhib = blocks human Apaf-1 apoptosome activity | O14727 | reconstituted apoptosome caspase-3 activity, DEVD-Rh110 fluorescence | inhibition, % at 20 µM | 330,000 compounds, 0.71% hits; active = inhibition of at least 40% at 20 µM;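 note: plate controls were DMSO wells for no effect and DEVD-CHO caspase inhibitor wells for full effect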
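Material: biochemical Apaf-1 apoptosome reconstitution. Medium: Hepes buffer, pH 7.5. Also added: cytochrome c activation, bis-DEVD rhodamine 110 substrate. Timing: 30 min compound preincubation, 50 min activation, room temperature. Measured by: rhodamine 110 fluorescence at Ex 480/Em 540 nm.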
MEKK2wt confirm = raises or lowers MEK5 binding to wildtype human MEKK2, retest; shares compounds with MEKK3 PB1 HTS; bead flow cytometry, Alexa488-MEK5 binding to MEKK2 WT; actives lie on both sides; binding response (% of control), % at 10 µM; 5,900 compounds, 2.4% hits; AID 1892; in the data active = binding response below about 16% or above about 210%; inactive = in between
MEKK2mut-MEK5 = signal of MEK5 binding to mutant human MEKK2, retest | percent response, % at 10 µM | shares compounds with MEKK3 PB1 HTS | AID 1893 | 5,900 compounds, 2% hits | bead flow cytometry, Alexa488-MEK5 binding to MEKK2 mutant; in the data active = percent response mostly above about 71%, no sharp cut-off; inactive = mostly below about 38%;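 note: higher means compound restores mutant binding toward wildtype level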
MEKK3-MEK5 inh = MEKK3-MEK5 PB1 inhibition, single concentration confirmation | bead flow cytometry, Alexa488-MEK5 binding to MEKK3; active compounds read low | 5,900 compounds, 1.8% hits | shares compounds with MEKK3 PB1 HTS | binding response (% of control), % at 10 µM;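 active = binding response below 72% of control, or above a set upper limit, though filed actives all read lower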;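 note: 100% = DMSO only wells and 0% = binding blocked by excess unlabeled MEK5; lower values mean stronger disruption of MEK5 binding to MEKK3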
Casp3 counter = counter-screen for UBC13 inhibitors: human caspase-3 inhibition. Recombinant caspase-3, Caspase-Glo 3/7 luminescence, 60 min. AID 488856. 1,400 compounds, 4% hits. inhibition, % at 20 µM. shares compounds with UBC13 polyUb;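 active = mean inhibition across replicates above about 26%, limit read from the data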;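 note: plate controls were DMSO with caspase-3 for no effect and DMSO wells lacking enzyme for full effect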
Target sequence (P42574 whole entry, looked up): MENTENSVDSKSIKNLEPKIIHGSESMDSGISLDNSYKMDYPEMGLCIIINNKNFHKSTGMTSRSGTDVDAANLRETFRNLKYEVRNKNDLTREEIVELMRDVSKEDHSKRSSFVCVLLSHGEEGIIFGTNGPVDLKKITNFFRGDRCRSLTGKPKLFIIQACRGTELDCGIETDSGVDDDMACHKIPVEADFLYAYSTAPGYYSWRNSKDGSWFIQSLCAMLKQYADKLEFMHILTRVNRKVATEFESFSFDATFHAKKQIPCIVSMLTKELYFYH
UBC13 conf = human UBC13 polyubiquitin inhibition, confirmed; UBC13 polyubiquitination, TR-FRET, biochemical; 1,400 compounds, 68% hits; shares compounds with UBC13 polyUb; inhibition, % at 10 µM; AID 488859; in the data active = inhibition above about 45%
* hit, by the source's call; [ ] = dose if it differs, or a comment. This is a sample that favours compounds with a hit; in the whole collection about 2.9% have one here.

What do the screens show for `CN(C)CCn1cnc2c(c1=N)C(c1ccccc1)c1ccc3ccccc3c1O2` (centres undefined)?
UBC13 polyUb: 48*; MEKK2mut PB1 HTS: 17; MEKK3 PB1 HTS: 106; MEKK2 WT-MEK5: 142*; Apaf1 inhib: 26; MEKK2wt confirm: 149; MEKK2mut-MEK5: 23; MEKK3-MEK5 inh: 99; Casp3 counter: 1; UBC13 conf: 56*

How did Cc1ccccc1-n1c(CSC(=N)N)nc2ccccc2c1=O do in these assays?
UBC13 polyUb: 1; MEKK2mut PB1 HTS: 1; MEKK3 PB1 HTS: 102; MEKK2 WT-MEK5: 106; Apaf1 inhib: 3

What do the screens show for `CCOCCCNC(=O)C(NC(=O)c1ccc2c(c1)OCO2)c1ccc(OC)cc1` (centres undefined)?
UBC13 polyUb: -1; MEKK2mut PB1 HTS: 8; MEKK3 PB1 HTS: 104; MEKK2 WT-MEK5: 107; Apaf1 inhib: -7

How did CC(C)(C)OC(=O)[C@H](CCCCN)NC(=O)c1[nH]cnc1C(=O)N[C@@H](Cc1ccccc1)C(=O)OCc1ccccc1 do in these assays?
UBC13 polyUb: 72*; Apaf1 inhib: 65*; Casp3 counter: 2; UBC13 conf: 69*

Results for O=C1c2cccc3cccc(c23)C(=O)N1CC1CCN(S(=O)(=O)c2ccc(F)cc2)CC1 ?
UBC13 polyUb: 30; MEKK2mut PB1 HTS: 0; MEKK3 PB1 HTS: 103; MEKK2 WT-MEK5: 106; Apaf1 inhib: 6

What do the screens show for `O=C1c2cccc3cccc(c23)C(=O)N1CCN1CCN(CC(O)COc2ccc3ccccc3c2)CC1` (centres undefined)?
UBC13 polyUb: 105*; MEKK2mut PB1 HTS: 5; MEKK3 PB1 HTS: 111; MEKK2 WT-MEK5: 149*; Apaf1 inhib: 18; MEKK2wt confirm: 178; MEKK2mut-MEK5: 43; MEKK3-MEK5 inh: 105; Casp3 counter: -2; UBC13 conf: 112*

How did C#CCOCCOCCOCCNc1nc(N2CCN(C(=O)[C@H]([C@@H](C)CC)n3cc([C@@H](N)Cc4ccc(O)cc4)nn3)CC2)nc(N2CCN(C(=O)[C@H]([C@@H](C)CC)n3cc([C@@H](N)Cc4ccc(O)cc4)nn3)CC2)n1 do in these assays?
UBC13 polyUb: 54*; MEKK2mut PB1 HTS: 31; MEKK3 PB1 HTS: 108; MEKK2 WT-MEK5: 151*; Apaf1 inhib: 30; MEKK2wt confirm: 136; MEKK2mut-MEK5: 15; MEKK3-MEK5 inh: 104; Casp3 counter: -3; UBC13 conf: 40
